Results published in ChEMBL document CHEMBL2424628, “Discovery of potent and selective nonsteroidal indazolyl amide glucocorticoid receptor agonists” (Bioorg Med Chem Lett, 2013).

Columns and labels:
[1] = organism: Homo sapiens; experiment: Selectivity ratio of Ki for progesterone receptor (unknown origin) to Ki for glucocorticoid receptor (unknown origin)
[2] = target: T1, Androgen receptor (Homo sapiens, UniProt P10275); experiment: Binding affinity to androgen receptor (unknown origin) by fluorescence polarization assay
T1 sequence (P10275 whole entry): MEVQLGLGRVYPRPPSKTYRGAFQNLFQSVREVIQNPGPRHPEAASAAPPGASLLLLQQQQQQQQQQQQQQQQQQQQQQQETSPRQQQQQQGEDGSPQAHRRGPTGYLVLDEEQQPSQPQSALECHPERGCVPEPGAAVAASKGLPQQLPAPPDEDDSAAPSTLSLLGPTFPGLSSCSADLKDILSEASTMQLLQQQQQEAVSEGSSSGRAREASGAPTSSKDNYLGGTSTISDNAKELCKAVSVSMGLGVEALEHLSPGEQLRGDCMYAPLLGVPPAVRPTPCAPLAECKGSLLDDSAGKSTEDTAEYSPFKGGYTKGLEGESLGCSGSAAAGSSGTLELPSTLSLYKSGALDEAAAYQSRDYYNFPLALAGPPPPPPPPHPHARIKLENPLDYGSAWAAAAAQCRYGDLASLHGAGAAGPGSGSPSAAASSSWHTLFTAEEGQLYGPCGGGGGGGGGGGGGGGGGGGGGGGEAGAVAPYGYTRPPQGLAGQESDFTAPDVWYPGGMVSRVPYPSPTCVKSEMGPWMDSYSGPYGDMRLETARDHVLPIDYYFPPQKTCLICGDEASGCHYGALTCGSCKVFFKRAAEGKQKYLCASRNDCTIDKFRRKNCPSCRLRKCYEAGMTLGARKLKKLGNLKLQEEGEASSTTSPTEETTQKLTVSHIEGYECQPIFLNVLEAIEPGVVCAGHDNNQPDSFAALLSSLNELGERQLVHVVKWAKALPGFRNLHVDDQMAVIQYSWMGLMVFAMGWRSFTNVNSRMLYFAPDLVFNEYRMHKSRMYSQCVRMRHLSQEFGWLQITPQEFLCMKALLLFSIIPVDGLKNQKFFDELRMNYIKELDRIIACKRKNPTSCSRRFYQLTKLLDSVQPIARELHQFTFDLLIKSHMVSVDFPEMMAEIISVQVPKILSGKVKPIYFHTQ
Procedure, shortened: (§1)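 Fluorescence polarization competition between test compound and a fluorescently labeled ligand for full-length receptor or its ligand binding domain. IC50 from a four-parameter logistic fit of the polarization signal, converted to Ki with Cheng–Prusoff […]. Means of duplicate experiments.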

[3] = target: T2, Progesterone receptor (Homo sapiens, UniProt P06401); experiment: Binding affinity to progesterone receptor (unknown origin) by fluorescence polarization assay; procedure, shortened: as §1
T2 sequence (P06401 whole entry): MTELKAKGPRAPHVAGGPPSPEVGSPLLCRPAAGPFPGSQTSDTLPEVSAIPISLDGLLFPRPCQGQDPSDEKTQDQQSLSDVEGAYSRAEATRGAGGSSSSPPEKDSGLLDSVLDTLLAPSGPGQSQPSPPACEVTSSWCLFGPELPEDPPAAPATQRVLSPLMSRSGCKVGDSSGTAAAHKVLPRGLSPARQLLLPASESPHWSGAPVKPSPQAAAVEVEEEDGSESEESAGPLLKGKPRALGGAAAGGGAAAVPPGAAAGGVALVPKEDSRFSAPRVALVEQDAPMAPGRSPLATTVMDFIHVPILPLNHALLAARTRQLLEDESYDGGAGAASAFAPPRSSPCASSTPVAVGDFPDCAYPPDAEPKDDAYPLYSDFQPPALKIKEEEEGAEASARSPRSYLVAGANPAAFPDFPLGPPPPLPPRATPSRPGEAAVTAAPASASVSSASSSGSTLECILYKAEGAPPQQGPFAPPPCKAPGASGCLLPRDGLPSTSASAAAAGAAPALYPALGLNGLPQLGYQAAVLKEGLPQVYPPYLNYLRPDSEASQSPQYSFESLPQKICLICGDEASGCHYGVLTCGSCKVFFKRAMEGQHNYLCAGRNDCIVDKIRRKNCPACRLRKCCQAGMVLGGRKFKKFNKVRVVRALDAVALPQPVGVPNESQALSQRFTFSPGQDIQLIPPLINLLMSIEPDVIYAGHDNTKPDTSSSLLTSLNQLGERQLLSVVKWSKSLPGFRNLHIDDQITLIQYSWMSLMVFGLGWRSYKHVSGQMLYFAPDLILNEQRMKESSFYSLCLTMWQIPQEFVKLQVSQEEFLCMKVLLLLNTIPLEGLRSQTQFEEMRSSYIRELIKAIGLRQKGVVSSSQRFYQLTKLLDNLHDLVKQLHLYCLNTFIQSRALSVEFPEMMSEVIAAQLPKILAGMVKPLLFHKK

[4] = target: T3, Glucocorticoid receptor (Homo sapiens, UniProt P04150); experiment: Agonist activity at glucocorticoid receptor in human A549 cells assessed as inhibition of PMA-induced AP-1 activation by luciferase reporter gene assay; type: cell-based
T3 sequence (P04150 whole entry): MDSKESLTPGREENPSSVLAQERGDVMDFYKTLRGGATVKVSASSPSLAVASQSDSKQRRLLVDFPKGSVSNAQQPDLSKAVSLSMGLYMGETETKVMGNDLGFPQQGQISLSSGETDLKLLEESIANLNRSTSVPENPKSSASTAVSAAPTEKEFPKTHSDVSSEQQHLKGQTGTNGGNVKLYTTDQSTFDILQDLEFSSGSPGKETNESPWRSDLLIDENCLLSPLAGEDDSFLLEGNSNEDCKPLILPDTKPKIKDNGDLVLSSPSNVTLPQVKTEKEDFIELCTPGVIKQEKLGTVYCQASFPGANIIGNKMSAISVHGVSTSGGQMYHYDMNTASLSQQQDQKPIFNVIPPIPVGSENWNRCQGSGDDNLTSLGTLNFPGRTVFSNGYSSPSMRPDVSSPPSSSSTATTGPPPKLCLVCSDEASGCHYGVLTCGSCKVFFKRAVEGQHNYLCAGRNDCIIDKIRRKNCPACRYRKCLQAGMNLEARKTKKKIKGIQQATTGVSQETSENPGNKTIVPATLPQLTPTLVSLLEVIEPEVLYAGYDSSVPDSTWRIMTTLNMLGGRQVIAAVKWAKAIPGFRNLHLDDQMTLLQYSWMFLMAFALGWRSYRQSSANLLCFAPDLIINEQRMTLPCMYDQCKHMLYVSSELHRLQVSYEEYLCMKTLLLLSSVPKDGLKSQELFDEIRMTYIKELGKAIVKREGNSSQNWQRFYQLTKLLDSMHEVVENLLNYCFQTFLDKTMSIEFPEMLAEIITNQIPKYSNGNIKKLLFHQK

[5] = target: T4, Glucocorticoid receptor (Homo sapiens) (UniProt P04150); experiment: Agonist activity at glucocorticoid receptor in human A549 cells assessed as inhibition of PMA-induced AP-1 activation by luciferase reporter gene assay relative to dexamethasone; type: cell-based
T4 sequence (whole entry): T3 sequence (P04150 whole entry)
Procedure, shortened: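 A549 lung epithelial cells stably carrying a luciferase reporter with 5 copies of the AP-1 response element; AP-1 induced with PMA (15 ng/ml). Compound inhibition of induction read as decreased luciferase. […] Means of two or more experiments in triplicate.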

[6] = organism: Homo sapiens; experiment: Selectivity ratio of Ki for androgen receptor (unknown origin) to Ki for glucocorticoid receptor (unknown origin)

## CCCC(c1ccc2c(cnn2-c2ccc(F)cc2)c1)C(C)(C)C(=O)Nc1nncs1 (racemic)
[1]
  Ratio Ki: 10
[2]
  Ki: 2510 nM
[3]
  Ki: 109 nM
[4]
  EC50: 18 nM
[5]
  Efficacy: 60%
[6]
  Ratio Ki: > 1000

## CC(C(=O)Nc1nncs1)[C@@H](c1ccccc1)c1ccc2c(cnn2-c2ccc(F)cc2)c1 (single isomer, unassigned; diastereomer 2)
[2]
  Ki: 243 nM
[3]
  Ki: 214 nM

## CC(C(=O)Nc1nncs1)[C@@H](c1ccccc1)c1ccc2c(cnn2-c2ccc(F)cc2)c1 (single isomer, unassigned; diastereomer 3)
[2]
  Ki: > 4170 nM
[3]
  Ki: 22 nM
